Test results taken from ChEMBL document CHEMBL3611977, “Synthesis, pharmacological evaluation and docking studies of pyrrole structure-based CB2 receptor antagonists” (Eur J Med Chem, 2015).
The source made the active and inactive calls. The calls are words filed in the database; no cut-off is given here.

Experiments:
Cannabinoid receptor 1 = Cannabinoid receptor 1 (Homo sapiens, UniProt P21554); assay: Displacement of [3H]-CP55940 from human CB1 receptor transfected in HEK293EBNA cell membranes after 90 mins by liquid scintillation counting analysis; design: species or system HEK293-EBNA
Cannabinoid receptor 2 [1] = biological target: T1, Cannabinoid receptor 2 (Homo sapiens, UniProt P34972); assay: Displacement of [3H]-CP55940 from human CB2 receptor transfected in HEK293EBNA cell membranes after 90 mins by liquid scintillation counting analysis; design: species or system HEK293-EBNA
Method in brief: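 Human CB2-transfected HEK293EBNA membranes (about 0.18 mg/mL protein) in Tris-HCl with EDTA, MgCl₂ and fatty-acid-free BSA, pH 7.4. Compounds were pre-screened at a single concentration, with full curves only if displacement exceeded 50%. Ki from iterative curve fitting, three independent experiments in triplicate.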

[2] = biological target: Cannabinoid receptor 2 (Mus musculus) (UniProt P47936); assay: Antagonist/inverse agonist activity at CB2 receptor in mouse BV-2 cells assessed as LPS-induced PGE2 relaese at 10 fold Ki after 16 hrs by ELISA immunoassay; type: cell-based
Method in brief: (§1)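 Mouse BV-2 microglia plated at 5 × 10⁵ cells/well on poly-L-ornithine and grown overnight in DMEM with 10% FBS at 37 °C and 5% CO₂. The medium was switched to 1% FBS 1 h before treatment. Cells were then given LPS (E. coli 055:B5) for 16 h, alone or with test compound, and PGE2 release was measured. Data were analysed by one-way ANOVA.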

Cannabinoid receptor 2 [3] = biological target: T1, Cannabinoid receptor 2; assay: Antagonist/inverse agonist activity at human CB2 receptor transfected in Chem4 cell membranes after 30 mins by [35S]-GTPgammaS binding assay; type: functional
Method in brief: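 Purchased CB2R-containing membranes in 20 mM HEPES with 100 mM NaCl and 10 mM MgCl₂, pH 7.4. Compound was added from 10⁻¹¹ to 10⁻⁵ M together with 30 nM CP55,940 and incubated 30 min at 30 °C. Non-specific signal was defined with unlabelled GTPγS. The reaction was stopped by GF/C filtration with phosphate-buffer washes, then scintillation counting.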

[4] = biological target: Cannabinoid receptor 2 (Mus musculus) (UniProt P47936); assay: Antagonist/inverse agonist activity at CB2 receptor in mouse BV-2 cells assessed as inhibition of WIN55,212-2-mediated attenuation of LPS-induced PGE2 release at 10 fold Ki after 16 hrs by ELISA immunoassay; type: cell-based; method in brief: as §1
[5] = biological target: Cannabinoid receptor 2 (Mus musculus) (UniProt P47936); assay: Antagonist/inverse agonist activity at CB2 receptor in mouse BV-2 cells assessed as LPS-induced PGE2 relaese at 10 fold Ki after 16 hrs by ELISA immunoassay in presence of CB2R antagonist SR144528; type: cell-based; method in brief: as §1
[6] = biological target: Cannabinoid receptor 2 (Mus musculus) (UniProt P47936); details: BV-2, 10 uM

Chain of Cannabinoid receptor 2 (Mus musculus) (P47936 whole entry): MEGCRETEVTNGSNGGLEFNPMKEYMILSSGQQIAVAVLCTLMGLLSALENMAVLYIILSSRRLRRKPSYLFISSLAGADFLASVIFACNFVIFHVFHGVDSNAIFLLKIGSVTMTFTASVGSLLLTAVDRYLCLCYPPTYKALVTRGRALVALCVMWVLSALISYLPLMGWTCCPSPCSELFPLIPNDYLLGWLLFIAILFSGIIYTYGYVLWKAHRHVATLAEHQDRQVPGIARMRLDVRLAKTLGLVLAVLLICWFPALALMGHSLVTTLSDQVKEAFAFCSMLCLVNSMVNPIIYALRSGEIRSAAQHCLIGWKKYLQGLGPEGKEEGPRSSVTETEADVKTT
Chain of Cannabinoid receptor 1 (P21554 whole entry): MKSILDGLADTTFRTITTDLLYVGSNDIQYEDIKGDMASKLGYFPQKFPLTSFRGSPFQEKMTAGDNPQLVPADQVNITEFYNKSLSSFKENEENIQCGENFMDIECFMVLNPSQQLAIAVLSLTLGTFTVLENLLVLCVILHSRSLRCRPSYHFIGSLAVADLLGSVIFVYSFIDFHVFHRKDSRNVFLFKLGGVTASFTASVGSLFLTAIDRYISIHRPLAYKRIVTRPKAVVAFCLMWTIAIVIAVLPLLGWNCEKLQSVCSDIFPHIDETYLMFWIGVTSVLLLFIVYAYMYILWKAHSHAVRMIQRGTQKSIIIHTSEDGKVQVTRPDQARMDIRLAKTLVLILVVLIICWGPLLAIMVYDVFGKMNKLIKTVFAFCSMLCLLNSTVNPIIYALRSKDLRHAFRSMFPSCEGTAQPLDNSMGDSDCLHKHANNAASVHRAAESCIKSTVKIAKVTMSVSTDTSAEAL
T1 sequence (P34972 whole entry): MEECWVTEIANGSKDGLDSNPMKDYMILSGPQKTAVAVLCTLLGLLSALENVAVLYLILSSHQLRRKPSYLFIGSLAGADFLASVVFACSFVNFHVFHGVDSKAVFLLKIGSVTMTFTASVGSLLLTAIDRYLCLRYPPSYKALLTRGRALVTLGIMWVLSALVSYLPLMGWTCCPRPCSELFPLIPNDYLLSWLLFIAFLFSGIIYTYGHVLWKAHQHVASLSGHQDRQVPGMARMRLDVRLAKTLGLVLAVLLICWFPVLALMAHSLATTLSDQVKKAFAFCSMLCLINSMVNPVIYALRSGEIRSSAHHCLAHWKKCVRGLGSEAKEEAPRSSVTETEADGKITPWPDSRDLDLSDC

Row | SMILES | Ki (Cannabinoid receptor 1) [nM] | Ki (Cannabinoid receptor 2 [1]) [nM] | other results
1 | Cc1ccc(Cn2cc(C(=O)N3CCCCC3)cc2-c2ccc(Cl)c(C)c2)cc1 | 3070 | 106 | 
2 | Cc1ccc(Cn2cc(C(=O)NC[C@@H]3CCC4C[C@@H]3C4(C)C)cc2-c2ccc(Cl)c(C)c2)cc1 | > 5000 | 72.2 | inhibition [2]: Active; IC50 (Cannabinoid receptor 2 [3]): 1820 nM; inhibition [4]: Active; inhibition [5]: Active
3 | Cc1ccc(Cn2cc(C(=O)NN3CCCC3)cc2-c2ccc(Cl)c(C)c2)cc1 | > 5000 | > 5000 | 
4 | Cc1ccc(Cn2cc(C(=O)N3CCN(c4ccccc4Cl)CC3)cc2-c2ccc(Cl)c(C)c2)cc1 | > 5000 | 1710 | 
5 | Cc1ccc(Cn2cc(CN3CCN(c4ccc(Cl)cc4)CC3)cc2-c2ccc(Cl)c(C)c2)cc1 | > 5000 | > 5000 | 
6 | Cc1ccc(Cn2cc(C(=O)NCC34CC5CC(CC(C5)C3)C4)cc2-c2ccc(Cl)c(C)c2)cc1 | > 5000 | > 5000 | 
7 | Cc1ccc(Cn2cc(C(=O)NC3CCCCC3)cc2-c2ccc(Cl)c(C)c2)cc1 | > 5000 | 244 | 
8 | Cc1ccc(Cn2cc(CN3CCN(c4ccc(Cl)c(Cl)c4)CC3)cc2-c2ccc(Cl)c(C)c2)cc1 | > 5000 | > 5000 | 
9 | Cc1ccc(Cn2nc(C(=O)N[C@@H]3CC4CC[C@@]3(C)C4(C)C)cc2-c2ccc(Cl)c(C)c2)cc1 |  | 7.2 | 
10 | Cc1ccc(Cn2cc(C(=O)NC34CC5CC(CC(C5)C3)C4)cc2-c2ccc(Cl)c(C)c2)cc1 | > 5000 | > 5000 | 
11 | Cc1ccc(Cn2cc(C(=O)Nc3cccc4ccccc34)cc2-c2ccc(Cl)c(C)c2)cc1 | > 5000 | > 5000 | 
12 | Cc1ccc(Cn2cc(C(=O)N[C@@H](C)C3CCCCC3)cc2-c2ccc(Cl)c(C)c2)cc1 |  | 492 | 
13 | Cc1ccc(Cn2cc(C(=O)N[C@H]3C[C@@H](C)CC[C@@H]3C(C)C)cc2-c2ccc(Cl)c(C)c2)cc1 | > 5000 | 1100 | 
14 | Cc1ccc(Cn2cc(C(=O)N[C@@H]3CC4CC[C@@]3(C)C4(C)C)cc2-c2ccc(Cl)c(C)c2)cc1 | 368 | 164 | 
15 | Cc1ccc(Cn2cc(CN[C@@H]3C(C)(C)C4CC[C@@]3(C)C4)cc2-c2ccc(Cl)c(C)c2)cc1 |  | 343 | 
16 | Cc1ccc(Cn2nc(C(=O)N[C@@H]3C(C)(C)[C@@H]4CC[C@@]3(C)C4)cc2-c2ccc(Cl)c(C)c2)cc1 |  |  | inhibition [6]: Active
17 | Cc1ccc(Cn2cc(C(=O)NN3CCCCC3)cc2-c2ccc(Cl)c(C)c2)cc1 | > 5000 | > 5000 | 
18 | Cc1ccc(Cn2cc(C(=O)N[C@@H]3C[C@@H]4C[C@H]([C@H]3C)C4(C)C)cc2-c2ccc(Cl)c(C)c2)cc1 |  | > 5000 | 
19 | Cc1ccc(Cn2cc(C(=O)NN3CCCCCC3)cc2-c2ccc(Cl)c(C)c2)cc1 | > 5000 | 575 | 
20 | Cc1ccc(Cn2cc(C(=O)N[C@H](C)C3CCCCC3)cc2-c2ccc(Cl)c(C)c2)cc1 | > 5000 | > 5000 | 
21 | Cc1ccc(Cn2cc(C(=O)N[C@@H]3C(C)(C)C4CC[C@@]3(C)C4)cc2-c2ccc(Cl)c(C)c2)cc1 | 1470 | 5.7 | inhibition [2]: Active; IC50 (Cannabinoid receptor 2 [3]): 171 nM; inhibition [4]: Active; inhibition [5]: Active
